Results from ChEMBL document CHEMBL1828602, “CNS and antimalarial activity of synthetic meridianin and psammopemmin analogs” (Bioorg Med Chem, 2011).

Tests used:
[1] = test system: A549; test: Cytotoxicity against human A549 cells after 72 hrs; type: cell-based
How it was run: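 A549 cells at 12,000 per well in DMEM F12 (no HEPES or phenol red) with 2% FBS and 1% penicillin–streptomycin, preincubated 24 h at 37 °C, 5% CO2. Compounds then added, 72 h incubation. Viability by MTS-type tetrazolium reagent, 1 h at 37 °C, absorbance at 490 nm. IC50 determined.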

[2] = test system: Plasmodium falciparum; test: Antimalarial activity against transgenic Plasmodium falciparum 3D7 infected in human A positive erythrocytes after 72 hrs by luciferase reporter gene assay; type: functional, organism-based; details: 3D7, 72 h
How it was run: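 Luciferase-expressing P. falciparum 3D7 kept in RPMI 1640 without phenol red, 10% heat-inactivated A+ human plasma, 4% washed A+ erythrocytes, 90% N2/5% O2/5% CO2, 37 °C. Ring-stage cultures (>70% rings) diluted to 0.5% parasitemia, 1.5% hematocrit. Eleven-point duplicate twofold series, final 100 to 0.098 µg/mL. Incubated 72 h, frozen at −20 °C, lysed, luminescence read (5 s integration). IC50 by nonlinear regression.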

[3] = target: T1, Muscarinic acetylcholine receptor M5 (Homo sapiens, UniProt P08912); test: Displacement of [3H]QNB from muscarinic acetylcholine M5 receptor after 1.5 hrs by scintillation counting
T1 sequence (P08912 whole entry): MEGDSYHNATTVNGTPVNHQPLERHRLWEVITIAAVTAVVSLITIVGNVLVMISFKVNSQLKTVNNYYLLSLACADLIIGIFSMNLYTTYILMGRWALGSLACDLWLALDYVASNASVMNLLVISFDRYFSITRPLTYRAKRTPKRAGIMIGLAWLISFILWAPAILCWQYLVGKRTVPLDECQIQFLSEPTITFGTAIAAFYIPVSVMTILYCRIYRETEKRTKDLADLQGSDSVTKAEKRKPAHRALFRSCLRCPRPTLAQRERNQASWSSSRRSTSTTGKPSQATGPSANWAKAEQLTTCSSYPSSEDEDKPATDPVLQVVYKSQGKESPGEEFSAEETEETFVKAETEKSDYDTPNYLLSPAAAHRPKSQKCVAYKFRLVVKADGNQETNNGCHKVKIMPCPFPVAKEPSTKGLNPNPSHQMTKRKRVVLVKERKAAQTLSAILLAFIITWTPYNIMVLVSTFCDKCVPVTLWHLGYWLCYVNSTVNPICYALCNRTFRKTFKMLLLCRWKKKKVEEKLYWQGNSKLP

[4] = target: 5-hydroxytryptamine receptor 2B (Homo sapiens, UniProt P41595); test: Displacement of [3H]LSD from 5-HT2B receptor after 1.5 hrs by scintillation counting
5-hydroxytryptamine receptor 2B, sequence (P41595 whole entry): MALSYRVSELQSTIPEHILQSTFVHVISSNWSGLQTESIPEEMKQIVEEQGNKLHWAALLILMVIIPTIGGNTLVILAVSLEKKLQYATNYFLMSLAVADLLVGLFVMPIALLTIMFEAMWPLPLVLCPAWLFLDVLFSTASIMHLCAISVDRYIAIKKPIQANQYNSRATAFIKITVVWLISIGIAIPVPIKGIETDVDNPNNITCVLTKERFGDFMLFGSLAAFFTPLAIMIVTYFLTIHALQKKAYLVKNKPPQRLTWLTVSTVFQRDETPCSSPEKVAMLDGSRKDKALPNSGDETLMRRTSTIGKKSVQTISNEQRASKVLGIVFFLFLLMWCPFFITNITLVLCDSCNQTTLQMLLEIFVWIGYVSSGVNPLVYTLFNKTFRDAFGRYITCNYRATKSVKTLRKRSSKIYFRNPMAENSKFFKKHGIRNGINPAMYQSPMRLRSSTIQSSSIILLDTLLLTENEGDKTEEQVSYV

[5] = target: D(1B) dopamine receptor (Homo sapiens, UniProt P21918); test: Displacement of [3H][…] from dopamine D5 receptor after 1.5 hrs by scintillation counting
D(1B) dopamine receptor, sequence (P21918 whole entry): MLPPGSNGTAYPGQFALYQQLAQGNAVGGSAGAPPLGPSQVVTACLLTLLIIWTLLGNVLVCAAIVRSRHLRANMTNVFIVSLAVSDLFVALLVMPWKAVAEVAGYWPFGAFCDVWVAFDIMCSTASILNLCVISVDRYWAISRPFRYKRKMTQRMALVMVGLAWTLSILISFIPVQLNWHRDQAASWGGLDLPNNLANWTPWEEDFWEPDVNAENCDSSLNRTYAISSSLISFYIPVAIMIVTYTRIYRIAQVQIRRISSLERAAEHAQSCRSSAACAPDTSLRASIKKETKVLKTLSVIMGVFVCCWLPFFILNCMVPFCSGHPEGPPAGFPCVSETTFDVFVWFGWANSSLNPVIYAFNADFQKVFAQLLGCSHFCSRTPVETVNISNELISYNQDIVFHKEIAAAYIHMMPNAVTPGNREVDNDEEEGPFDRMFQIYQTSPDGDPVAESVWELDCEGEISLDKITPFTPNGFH

[6] = target: 5-hydroxytryptamine receptor 5A (Homo sapiens, UniProt P47898); test: Displacement of [3H]LSD from 5-HT5A receptor after 1.5 hrs by scintillation counting
5-hydroxytryptamine receptor 5A, sequence (P47898 whole entry): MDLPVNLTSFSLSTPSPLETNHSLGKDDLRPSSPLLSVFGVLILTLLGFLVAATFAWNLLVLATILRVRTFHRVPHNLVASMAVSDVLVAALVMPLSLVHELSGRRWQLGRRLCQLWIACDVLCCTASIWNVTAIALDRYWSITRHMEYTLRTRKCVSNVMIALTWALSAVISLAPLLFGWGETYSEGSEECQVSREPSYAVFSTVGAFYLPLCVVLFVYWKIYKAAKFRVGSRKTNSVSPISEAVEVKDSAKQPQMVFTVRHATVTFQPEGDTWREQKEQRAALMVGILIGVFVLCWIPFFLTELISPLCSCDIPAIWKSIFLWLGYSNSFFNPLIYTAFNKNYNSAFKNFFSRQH

[7] = target: T2, 5-hydroxytryptamine receptor 1A (Homo sapiens, UniProt P08908); test: Displacement of [3H]8-OH-DPAT from 5-HT1A receptor after 1.5 hrs by scintillation counting
T2 sequence (P08908 whole entry): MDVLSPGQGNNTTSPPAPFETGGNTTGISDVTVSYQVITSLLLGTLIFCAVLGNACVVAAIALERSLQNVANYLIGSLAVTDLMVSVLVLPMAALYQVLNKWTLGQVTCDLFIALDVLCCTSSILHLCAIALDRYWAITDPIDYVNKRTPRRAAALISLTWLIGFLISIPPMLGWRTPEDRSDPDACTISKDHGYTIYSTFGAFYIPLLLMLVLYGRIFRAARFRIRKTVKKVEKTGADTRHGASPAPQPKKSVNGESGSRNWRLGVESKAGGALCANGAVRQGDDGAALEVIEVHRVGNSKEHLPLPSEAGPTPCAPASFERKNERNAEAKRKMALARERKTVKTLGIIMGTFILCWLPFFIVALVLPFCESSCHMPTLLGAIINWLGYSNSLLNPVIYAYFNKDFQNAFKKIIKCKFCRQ

[8] = target: T3, 5-hydroxytryptamine receptor 2C (Homo sapiens, UniProt P28335); test: Displacement of [3H]mesulergine from 5-HT2C receptor after 1.5 hrs by scintillation counting
T3 sequence (P28335 whole entry): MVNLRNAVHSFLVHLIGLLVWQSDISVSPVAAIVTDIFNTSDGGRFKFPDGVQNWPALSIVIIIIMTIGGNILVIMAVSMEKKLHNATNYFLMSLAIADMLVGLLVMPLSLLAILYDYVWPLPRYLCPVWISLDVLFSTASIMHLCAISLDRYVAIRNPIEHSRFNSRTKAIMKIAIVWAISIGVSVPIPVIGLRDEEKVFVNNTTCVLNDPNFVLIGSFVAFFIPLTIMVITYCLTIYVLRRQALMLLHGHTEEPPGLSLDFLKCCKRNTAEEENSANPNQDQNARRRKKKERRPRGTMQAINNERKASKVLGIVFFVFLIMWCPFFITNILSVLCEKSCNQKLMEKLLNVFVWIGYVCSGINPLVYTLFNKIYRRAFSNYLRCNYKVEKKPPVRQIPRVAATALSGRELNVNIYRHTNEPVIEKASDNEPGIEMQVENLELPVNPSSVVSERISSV

[9] = target: Sodium-dependent dopamine transporter (Homo sapiens, UniProt Q01959); test: Displacement of [3H]WIN35428 from DAT after 1.5 hrs by scintillation counting
Sodium-dependent dopamine transporter, sequence (Q01959 whole entry): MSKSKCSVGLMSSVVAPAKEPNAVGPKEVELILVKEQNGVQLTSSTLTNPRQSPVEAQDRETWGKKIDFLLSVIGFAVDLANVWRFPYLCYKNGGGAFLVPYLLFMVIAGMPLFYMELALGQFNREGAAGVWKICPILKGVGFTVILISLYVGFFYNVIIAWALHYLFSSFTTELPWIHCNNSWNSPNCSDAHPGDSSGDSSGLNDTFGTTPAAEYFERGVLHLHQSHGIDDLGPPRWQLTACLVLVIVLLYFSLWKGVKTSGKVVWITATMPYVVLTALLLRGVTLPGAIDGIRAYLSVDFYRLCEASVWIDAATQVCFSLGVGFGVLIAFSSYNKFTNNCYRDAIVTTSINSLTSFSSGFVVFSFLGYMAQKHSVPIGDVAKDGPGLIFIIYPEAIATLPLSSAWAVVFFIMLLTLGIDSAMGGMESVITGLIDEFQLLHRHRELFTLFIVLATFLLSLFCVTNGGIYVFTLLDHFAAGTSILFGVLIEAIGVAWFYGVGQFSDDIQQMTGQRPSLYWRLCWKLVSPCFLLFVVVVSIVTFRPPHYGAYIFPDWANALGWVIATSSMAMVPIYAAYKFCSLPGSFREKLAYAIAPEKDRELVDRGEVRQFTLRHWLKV

[10] = target: 5-hydroxytryptamine receptor 1D (Homo sapiens, UniProt P28221); test: Displacement of [3H]5-carboximidotryptamine from 5-HT1D receptor after 1.5 hrs by scintillation counting
5-hydroxytryptamine receptor 1D, sequence (P28221 whole entry): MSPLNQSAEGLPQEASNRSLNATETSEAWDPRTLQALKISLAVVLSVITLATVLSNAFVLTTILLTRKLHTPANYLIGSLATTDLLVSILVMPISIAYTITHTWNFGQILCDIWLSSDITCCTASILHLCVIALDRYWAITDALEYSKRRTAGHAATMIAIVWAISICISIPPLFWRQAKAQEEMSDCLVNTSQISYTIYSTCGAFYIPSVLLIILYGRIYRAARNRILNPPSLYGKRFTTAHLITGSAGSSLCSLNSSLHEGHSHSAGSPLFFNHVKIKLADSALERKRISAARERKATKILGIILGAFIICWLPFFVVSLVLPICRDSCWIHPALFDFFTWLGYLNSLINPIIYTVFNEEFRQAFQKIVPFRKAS

[11] = target: 5-hydroxytryptamine receptor 7 (Homo sapiens, UniProt P34969); test: Displacement of [3H]LSD from 5-HT7 receptor after 1.5 hrs by scintillation counting
5-hydroxytryptamine receptor 7, sequence (P34969 whole entry): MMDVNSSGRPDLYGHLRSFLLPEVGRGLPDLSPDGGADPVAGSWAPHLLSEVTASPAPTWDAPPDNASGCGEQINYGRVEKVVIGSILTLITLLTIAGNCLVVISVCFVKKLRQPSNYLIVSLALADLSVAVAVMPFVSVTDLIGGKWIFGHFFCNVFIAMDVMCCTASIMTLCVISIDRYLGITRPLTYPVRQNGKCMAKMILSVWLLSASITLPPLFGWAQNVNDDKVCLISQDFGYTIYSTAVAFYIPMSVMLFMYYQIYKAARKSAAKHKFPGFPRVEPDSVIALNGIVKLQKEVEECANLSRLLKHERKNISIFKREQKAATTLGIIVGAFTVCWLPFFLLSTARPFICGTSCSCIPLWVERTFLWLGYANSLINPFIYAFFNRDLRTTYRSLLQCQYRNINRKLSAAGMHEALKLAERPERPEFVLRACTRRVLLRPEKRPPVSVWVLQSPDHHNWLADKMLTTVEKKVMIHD

[12] = test system: HEp-2; test: Cytotoxicity against human Hep2 cells; type: cell-based
[13] = Inhibition of PKG
[14] = test system: SH-SY5Y; test: Cytotoxicity against human SH-SY5Y cells by MTS assay; type: cell-based
[15] = Cytotoxicity against mouse LMM3 cells; type: cell-based
[16] = target: Cyclin-dependent kinase 5 (Homo sapiens, UniProt Q00535); test: Inhibition of CDK5
Cyclin-dependent kinase 5, sequence (Q00535 whole entry, the tested form may be a part): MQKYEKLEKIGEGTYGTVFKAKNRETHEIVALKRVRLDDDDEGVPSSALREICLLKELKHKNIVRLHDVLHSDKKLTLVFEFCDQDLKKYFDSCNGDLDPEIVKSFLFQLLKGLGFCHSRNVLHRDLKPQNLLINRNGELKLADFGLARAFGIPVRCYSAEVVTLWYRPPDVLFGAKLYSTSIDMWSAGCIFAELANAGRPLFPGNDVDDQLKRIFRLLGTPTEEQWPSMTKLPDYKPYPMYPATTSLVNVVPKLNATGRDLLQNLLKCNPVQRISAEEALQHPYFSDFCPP

[17] = target: CDK9/cyclin T1 (Homo sapiens, UniProt P50750); test: Inhibition of human recombinant CDK9/cyclin T expressed in insect cells assessed as pRB fragment (773 to 928) phosphorylation using [33P]gamma-ATP after 30 mins by scintillation counting
CDK9/cyclin T1, sequence (O60563 whole entry, the tested form may be a part): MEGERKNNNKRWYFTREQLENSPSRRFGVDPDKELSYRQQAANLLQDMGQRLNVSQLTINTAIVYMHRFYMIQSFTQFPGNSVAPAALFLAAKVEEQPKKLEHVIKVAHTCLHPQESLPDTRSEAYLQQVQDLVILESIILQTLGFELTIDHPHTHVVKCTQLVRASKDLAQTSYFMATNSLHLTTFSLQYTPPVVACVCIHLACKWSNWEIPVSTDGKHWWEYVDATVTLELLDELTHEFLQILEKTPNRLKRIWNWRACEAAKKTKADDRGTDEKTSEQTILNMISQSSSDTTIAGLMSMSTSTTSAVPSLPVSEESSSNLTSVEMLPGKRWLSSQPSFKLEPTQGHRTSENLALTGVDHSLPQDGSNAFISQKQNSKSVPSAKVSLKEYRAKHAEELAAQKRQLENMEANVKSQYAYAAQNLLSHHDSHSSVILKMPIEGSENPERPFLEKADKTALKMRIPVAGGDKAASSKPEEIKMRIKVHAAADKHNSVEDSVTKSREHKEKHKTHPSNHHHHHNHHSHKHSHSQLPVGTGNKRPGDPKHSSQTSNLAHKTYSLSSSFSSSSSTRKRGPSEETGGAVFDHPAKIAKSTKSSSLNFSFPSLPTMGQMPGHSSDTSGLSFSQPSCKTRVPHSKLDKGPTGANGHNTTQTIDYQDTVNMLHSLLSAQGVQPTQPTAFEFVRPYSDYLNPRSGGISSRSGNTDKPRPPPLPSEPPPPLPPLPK
CDK9/cyclin T1, sequence (P50750 whole entry, the tested form may be a part): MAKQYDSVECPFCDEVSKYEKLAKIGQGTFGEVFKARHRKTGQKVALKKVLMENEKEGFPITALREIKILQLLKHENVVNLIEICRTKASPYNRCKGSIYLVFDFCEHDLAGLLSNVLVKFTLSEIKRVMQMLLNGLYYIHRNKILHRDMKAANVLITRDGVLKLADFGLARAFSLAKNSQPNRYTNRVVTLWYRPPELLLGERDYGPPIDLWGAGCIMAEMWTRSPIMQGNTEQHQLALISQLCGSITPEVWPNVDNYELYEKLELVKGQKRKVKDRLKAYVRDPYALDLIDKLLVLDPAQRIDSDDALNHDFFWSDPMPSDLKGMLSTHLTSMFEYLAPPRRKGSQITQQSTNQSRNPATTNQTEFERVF

[18] = Inhibition of pig brain CK1delta/epsilon assessed as RRKHAAIGSpAYSITA phosphorylation using [33P]gamma-ATP after 30 mins by scintillation counting; set-up: species or system Sus scrofa
[19] = target: Cyclin-dependent kinase 2/cyclin A (Homo sapiens, UniProt P24941); test: Inhibition of human recombinant CDK2/cyclin A expressed in insect cells assessed as histone phosphorylation using [33P]gamma-ATP after 30 mins by scintillation counting
[20] = Inhibition of PKA
[21] = test system: HT-29; test: Cytotoxicity against human HT-29 cells; type: cell-based

SMILES	IC50 [2]	IC50 [3]	Ki [4]	Ki [5]	Ki [7]	Ki [8]	IC50 [9]	Ki [10]	Ki [3]	IC50 [6]	IC50 [11]	IC50 [4]	IC50 [7]	IC50 [8]	IC50 ([1]; Homo sapiens, A549, 72 h)	further results
CC1=C[C@H]2O[C@@H]3C[C@H]4OC(=O)/C=C\C=C\[C@H]([C@@H](C)O)OCC/C(C)=C/C(=O)OC[C@@]2(CC1)[C@]4(C)[C@]31CO1 [RORIDIN E]	–	–	–	–	–	–	–	–	–	–	–	–	–	–	–	IC50 ([1]; a549): < 9.7 µM
Nc1nc(Br)ncc1-c1c[nH]c2cccc(O)c12 [PSAMMOPEMMIN A]	> 33 µM	> 10 µM	–	> 10 µM	–	–	> 10 µM	> 10 µM	–	> 10 µM	> 10 µM	> 10 µM	> 10 µM	> 10 µM	> 219 µM	–
Nc1nc(Cl)ncc1-c1c[nH]c2cccc(O)c12	> 38 µM	–	–	> 10 µM	–	–	> 10 µM	–	7.04 µM	> 10 µM	> 10 µM	> 10 µM	> 10 µM	> 10 µM	> 256 µM	IC50 [10]: > 10 µM

Now from value to compound, other results behind:

IC50 [2]	IC50 [3]	Ki [4]	Ki [5]	Ki [7]	Ki [8]	IC50 [9]	Ki [10]	Ki [3]	IC50 [6]	IC50 [11]	IC50 [4]	IC50 [7]	IC50 [8]	SMILES	IC50 ([1]; Homo sapiens, A549, 72 h)	further results
200 µM	–	–	–	–	–	–	–	–	–	–	–	–	–	CCN(CC)c1nccc(-c2c[nH]c3cc(Cl)ccc23)n1 [MERIDOQUIN]	> 333 µM	–
40 µM	> 10 µM	0.088 µM	> 10 µM	1.35 µM	> 10 µM	> 10 µM	> 10 µM	–	–	–	–	–	–	COc1cccc2[nH]cc(-c3ccnc(N)n3)c12	> 420 µM	Ki [6]: 1.53 µM; Ki [11]: 1.99 µM
12 µM	–	0.15 µM	> 10 µM	0.684 µM	> 10 µM	–	> 10 µM	> 10 µM	> 10 µM	> 10 µM	–	–	–	Nc1nccc(-c2c[nH]c3cccc(O)c23)n1 [MERIDIANIN A]	15 µM	IC50 [12]: > 100 µM; IC50 [13]: 200 µM; IC50 [14]: > 30 µM; IC50 [15]: > 100 µM; IC50 [16]: 3.5 µM; IC50 [17]: 2.4 µM; Ki [9]: 2.35 µM; IC50 [18]: 1.1 µM; IC50 [19]: 3.1 µM; IC50 [20]: 11 µM; IC50 [21]: > 100 µM
